Screening results (PubChem BioAssay)
PREPL inh: human PREPL enzyme inhibition. Q4J6C6. actives 0.68% (n = 320,000). AID 2751. recombinant PREPL, fluorescence polarization activity-based probe. inhibition, % at 5.96 µM; in the data active = inhibition above about 43%
PAFAH2 inh: inhibitors of human PAFAH2; recombinant PAFAH2, FP-rhodamine activity probe, fluorescence polarization; actives 0.99% (n = 340,000); Q99487; inhibition, % at 3.39 µM; AID 492956;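 active = inhibition above the mean over all tested compounds plus 3 SD, cut at about 30% in these data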;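 note: inhibitors block probe labeling of enzyme so polarization drops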
PAFAH1B2 FP inh: blocks human PAF acetylhydrolase 1b catalytic subunit 2; actives 1.2% (n = 340,000); inhibition, % at 3.39 µM; AID 492953; P68402; recombinant PAFAH1B2, FP-rhodamine activity probe, fluorescence polarization;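 active = inhibition above the mean of all tested compounds plus 3 SD, cut at about 24% in these data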
Apaf-1 inh: human Apaf-1 inhibition; O14727; actives 0.71% (n = 330,000); inhibition, % at 20 µM; reconstituted apoptosome caspase-3 activity, DEVD-Rh110 fluorescence; AID 489030; active = inhibition of at least 40% at 20 µM
Target sequence (O14727 whole entry, looked up): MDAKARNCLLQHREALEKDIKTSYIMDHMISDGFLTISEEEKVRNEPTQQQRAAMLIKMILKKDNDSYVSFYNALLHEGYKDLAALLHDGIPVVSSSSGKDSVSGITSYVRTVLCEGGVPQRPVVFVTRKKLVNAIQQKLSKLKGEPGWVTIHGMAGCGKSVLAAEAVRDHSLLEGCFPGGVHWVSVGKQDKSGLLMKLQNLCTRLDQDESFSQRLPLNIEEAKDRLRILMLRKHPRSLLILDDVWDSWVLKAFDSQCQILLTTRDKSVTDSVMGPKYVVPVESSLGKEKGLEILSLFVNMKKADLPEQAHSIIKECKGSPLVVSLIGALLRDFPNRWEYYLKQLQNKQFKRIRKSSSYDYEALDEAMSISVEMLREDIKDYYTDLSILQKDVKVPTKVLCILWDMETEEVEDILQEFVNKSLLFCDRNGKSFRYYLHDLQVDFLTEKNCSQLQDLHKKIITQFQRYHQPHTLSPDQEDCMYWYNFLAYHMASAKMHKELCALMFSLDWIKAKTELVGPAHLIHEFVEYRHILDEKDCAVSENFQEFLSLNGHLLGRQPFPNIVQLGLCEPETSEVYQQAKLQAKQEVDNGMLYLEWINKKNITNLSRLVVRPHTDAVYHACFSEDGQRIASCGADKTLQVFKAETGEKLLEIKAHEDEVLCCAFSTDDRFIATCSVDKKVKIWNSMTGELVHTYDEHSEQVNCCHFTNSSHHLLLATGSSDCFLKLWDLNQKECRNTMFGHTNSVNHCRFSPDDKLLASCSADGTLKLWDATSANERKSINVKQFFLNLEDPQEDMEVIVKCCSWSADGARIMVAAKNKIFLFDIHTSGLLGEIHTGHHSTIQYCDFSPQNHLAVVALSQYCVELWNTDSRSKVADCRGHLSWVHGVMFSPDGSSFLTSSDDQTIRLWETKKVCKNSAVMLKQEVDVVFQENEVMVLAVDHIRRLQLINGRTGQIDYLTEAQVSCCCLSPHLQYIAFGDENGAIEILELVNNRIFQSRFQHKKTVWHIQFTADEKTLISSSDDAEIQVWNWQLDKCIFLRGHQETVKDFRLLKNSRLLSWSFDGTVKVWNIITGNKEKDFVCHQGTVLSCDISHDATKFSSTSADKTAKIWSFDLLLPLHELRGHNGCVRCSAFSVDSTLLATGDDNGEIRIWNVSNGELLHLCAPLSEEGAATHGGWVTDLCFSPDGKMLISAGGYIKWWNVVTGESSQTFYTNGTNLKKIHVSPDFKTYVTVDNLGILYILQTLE
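Medium: Hepes buffer, pH 7.5 / System: biochemical Apaf-1 apoptosome reconstitution / Measured by: Rh110 fluorescence, excitation 480 nm, emission 540 nm / Times: compound with Apaf-1, dATP, procaspase-3 30 min, then 50 min reaction, room temperature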
PAFAH1B3 inh: PAFAH1B3 (human) inhibition | Q15102 | AID 492972 | inhibition, % at 3.39 µM | recombinant PAFAH1B3, FP-rhodamine probe, fluorescence polarization | actives 0.28% (n = 340,000);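 active = inhibition above the screen-wide average of all tested compounds plus 3 SD, cut at about 25% in these data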
pPAFAH FP inh: inhibitors of human plasma PAF acetylhydrolase (pPAFAH); Q13093; recombinant pPAFAH, FP-rhodamine probe fluorescence polarization; inhibition, % at 3.39 µM; actives 1.5% (n = 330,000);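 active = inhibition above the mean inhibition across the screen plus 3 SD, cut at about 25% in these data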;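 note: inhibitors block binding of the rhodamine activity-based probe so polarization drops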
Apaf-1 inh conf2: confirmation of Apaf-1 inhibitors | reconstituted apoptosome, caspase-3 DEVD-Rh110 fluorescence | actives 25% (n = 1,800) | inhibition, % at 20 µM | AID 504614 | shares compounds with Apaf-1 inh;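 active = mean inhibition of at least 40% at 20 µM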
Rh110 interf inh: interferes with Rh110 fluorescence, flagging false Apaf-1 inhibitors. shares compounds with Apaf-1 inh. Rh110 fluorescence interference, quenched caspase reaction. activation (fluorescence interference), % at 20 µM. 1,800 tested, under 10 active;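 active = signal rise of 40% or more at 20 µM, treated as a fluorescence artifact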
Fluor interf inh: Apaf-1 inhibitor counter-screen fluorescence artifact | fluorescence interference counterscreen, Apaf-1 assay format | 460 tested, under 10 active | IC50, µM | shares compounds with Apaf-1 inh | AID 588538; call rule not given here
Large screens that a line does not name were inactive (follow-up assays come after a bar, where shown). Only some compounds are listed: those with a hit (about 3.5% of all), similar ones and a draw of the others.

COc1ccc(-c2c(C#Cc3ccc(N(C)C)cc3)c3ccccc3n2C)cc1	Apaf-1 inh 57 | Apaf-1 inh conf2 inactive | Rh110 interf inh inactive
CSc1oc(-c2ccco2)nc1S(=O)(=O)c1ccc(Br)cc1	none
COc1ccccc1CCn1c(N)c(C#N)c2nc3ccccc3nc21	Apaf-1 inh 40 | Apaf-1 inh conf2 inactive | Rh110 interf inh inactive
O=C(NC1CC1)C1=C[C@H](c2ccc(C(F)(F)F)cc2)C[C@H](OCCCCO)O1	Apaf-1 inh 50 | Apaf-1 inh conf2 inactive | Rh110 interf inh inactive
Cc1[nH]n(-c2ccccc2)c(=O)c1C(c1cccc([N+](=O)[O-])c1)c1c(C)[nH]n(-c2ccccc2)c1=O	Apaf-1 inh 64 | Apaf-1 inh conf2 inactive | Rh110 interf inh inactive
N#CC(c1nc2ccccc2nc1N1CCCC1)S(=O)(=O)c1ccccc1 (centres undefined)	Apaf-1 inh 64 | Apaf-1 inh conf2 inactive | Rh110 interf inh inactive
CN(C)S(=O)(=O)c1cccc(NC(=S)N/N=C/c2cccc(O)c2)c1	none
COc1ccc(O)c(C(c2c(C)[nH][nH]c2=O)c2c(C)[nH][nH]c2=O)c1	PAFAH1B2 FP inh 27, Apaf-1 inh 67, PAFAH1B3 inh 38 | Apaf-1 inh conf2 inactive | Rh110 interf inh inactive
CC1OC23CCCCC2C(C#N)(C(=N)O3)C1(C#N)C#N (centres undefined)	none
COc1ccc(Br)cc1C1CC(=O)N2CN(C)CSC2=C1C#N (centres undefined)	Apaf-1 inh 42 | Apaf-1 inh conf2 inactive | Rh110 interf inh inactive
CC(C)(C)CCN1CCC(CN2CCNC(=O)C2=O)CC1	none (no result: PREPL inh, Apaf-1 inh, pPAFAH FP inh)
Cc1cccc(NS(=O)(=O)c2ccc(C)c(C(=O)N(C)C)c2)c1	none
CC(Sc1ncn[nH]1)C(=O)c1c(N)n(C)c(=O)n(C)c1=O (centres undefined)	none
Cc1c(C(=O)OCC(=O)NC(=O)NC2CCCCC2)cccc1[N+](=O)[O-]	none
O=C(Nc1ccccc1)c1ccc(Nc2c([N+](=O)[O-])cc([N+](=O)[O-])c3ccccc23)cc1	none
CCCCN(CC)c1nc(N)c2c(N)nc(OCC)cc2c1C#N	Apaf-1 inh 98 | Apaf-1 inh conf2 inactive | Rh110 interf inh inactive
COc1ccc(Br)cc1C1CC(=O)N2CN(Cc3ccccc3)CSC2=C1C#N (centres undefined)	Apaf-1 inh 78 | Apaf-1 inh conf2 inactive | Rh110 interf inh inactive
COc1cccc(NC(=O)NCCc2ccc(Cl)cc2)c1	none
O=S(=O)(/N=C/N1CCOCC1)c1ccc(Cl)cc1	Apaf-1 inh 43 | Apaf-1 inh conf2 inactive | Rh110 interf inh inactive
COc1cc2c(cc1OC)CN(Cc1cc(=O)n3c(-c4ccccc4)csc3n1)CC2	Apaf-1 inh 42 | Apaf-1 inh conf2 inactive | Rh110 interf inh inactive
Cc1cc(C)cc(NS(=O)(=O)c2cc3[nH]c(=O)c(=O)[nH]c3cc2C)c1	none
Cn1cc(C(=O)NCc2cccs2)c(=O)c2cc(S(=O)(=O)N3CCCC3)ccc21	none (no result: Apaf-1 inh)
CC(=O)C1=C(C)OC2(O)c3ccccc3C(=O)C12O (centres undefined)	Apaf-1 inh 93 (no result: PAFAH2 inh, PAFAH1B2 FP inh, PAFAH1B3 inh) | Apaf-1 inh conf2 90 | Rh110 interf inh inactive | Fluor interf inh inactive
Cc1nnc(NC(=O)C2CC(=O)N(c3ccc4c(c3)OCCO4)C2)s1 (centres undefined)	none
Cc1[nH]n(-c2ccccc2)c(=O)c1C(c1cccc([N+](=O)[O-])c1O)c1c(C)[nH]n(-c2ccccc2)c1=O	Apaf-1 inh 88 | Apaf-1 inh conf2 inactive | Rh110 interf inh inactive
Cc1cccc(C)c1NC(=O)CN1CCN(CCCC(c2ccc(F)cc2)c2ccc(F)cc2)CC1	Apaf-1 inh 51 | Apaf-1 inh conf2 inactive | Rh110 interf inh inactive
Cc1ccc(-c2csc3nc4c5ccccc5c(NCCCN(C)C)nn4c(=O)c23)cc1	Apaf-1 inh 42 | Apaf-1 inh conf2 58 | Rh110 interf inh inactive | Fluor interf inh inactive
Clc1cccc(CSc2nnc(-c3ccccn3)n2Cc2ccco2)c1	Apaf-1 inh 42 | Apaf-1 inh conf2 inactive | Rh110 interf inh inactive
CCCCCCSc1cccc(-c2nc3cc(C)ccn3c2NCc2ccccc2)c1	Apaf-1 inh 40 | Apaf-1 inh conf2 inactive | Rh110 interf inh inactive
COC(=O)c1ccc2c(=O)n(CCCCCC(=O)N3CCN(c4ccccc4)CC3)c(=O)[nH]c2c1	Apaf-1 inh 47 | Apaf-1 inh conf2 inactive | Rh110 interf inh inactive
CSc1ccccc1NC(=O)COc1ccc2c(c1)OCO2	Apaf-1 inh 45 | Apaf-1 inh conf2 inactive | Rh110 interf inh inactive
Cc1ccc(NC(=S)N2CCC(N(C)CC3CCCO3)CC2)cc1 (centres undefined)	none
O=C(OCC(=O)N1CCCCC1)c1cccs1	none
CC(C)Cn1c(=S)[nH]c2cc(C(=O)O)ccc2c1=O	none
Cc1ccc(S(=O)(=O)N2CCN(C(=O)CN3C(=O)NC(C)(c4ccc5ccccc5c4)C3=O)CC2)cc1 (centres undefined)	none (no result: PREPL inh, Apaf-1 inh, pPAFAH FP inh)
CCSc1nnc(NC(=O)CSc2ncccn2)s1	none
CCN1CCN(Cc2ccc(NC(=O)c3ccc(C)c(NC(=O)c4cc(-c5ccc(Br)cc5)n[nH]4)c3)cc2C(F)(F)F)CC1	Apaf-1 inh 45 | Apaf-1 inh conf2 inactive | Rh110 interf inh inactive
COC(=O)CCC(=O)OC1(C)C(=O)C2=CN(Cc3ccc4c(c3)OCO4)C(c3ccc(OC)cc3)=CC2=C(Br)C1=O (centres undefined)	none
N#Cc1c(N)n(CCNC(=O)c2cccs2)c2nc3ccccc3nc12	Apaf-1 inh 90 | Apaf-1 inh conf2 inactive | Rh110 interf inh inactive
Nc1c(C(=O)NCc2ccco2)c2nc3ccccc3nc2n1CCc1ccccc1F	Apaf-1 inh 61 | Apaf-1 inh conf2 inactive | Rh110 interf inh inactive
Cc1[nH]n(-c2ccccc2)c(=O)c1C(c1ccc(C(=O)O)cc1)c1c(C)[nH]n(-c2ccccc2)c1=O	Apaf-1 inh 71 | Apaf-1 inh conf2 inactive | Rh110 interf inh inactive
Cc1ccc(C)c2[nH]c(=O)c(C(c3nnnn3Cc3ccco3)N3CCc4ccccc4C3)cc12 (centres undefined)	Apaf-1 inh 71 | Apaf-1 inh conf2 inactive | Rh110 interf inh inactive
O=C(COc1ccc2c(c1)oc(=O)c1ccccc12)NC(Cc1ccc(Cl)cc1)C(=O)O (centres undefined)	none
COc1cc2nc(N3CCNCC3)nc(N)c2cc1OC	Apaf-1 inh 61 | Apaf-1 inh conf2 66 | Rh110 interf inh inactive | Fluor interf inh inactive
Cn1c(=O)c2c(nc(CN3CCN(Cc4ccccc4)CC3)n2Cc2cccc(Cl)c2)n(C)c1=O	none
